Test system: Fibroblast
Assay: Multiplex assay against human fibroblast
Format: toxicity, cell-based
Outline: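 On a CQ1 microscope at 37°C and 5% CO2, live cells were imaged after compound addition. They had been stained at seeding with Hoechst33342, BioTracker Green Microtubule Cytoskeleton Dye, MitoTracker Red and Annexin V Alexa Fluor 680. CellPathfinder machine-learning gating assigned cells to Hoechst high-intensity objects or normal cells, normal cells to healthy, pyknosed or fragmented nuclei, and pyknosed cells to mitotic or apoptotic. Tubulin, mitochondrial-mass and membrane-permeability phenotypes are per cents of healthy-nucleus cells.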

[1] = 12 h, 1 µM, compound concentration 1 uM, replicate 1
[2] = 12 h, 1 µM, compound concentration 1 uM, replicate 2
[3] = 12 h, 10 µM, compound concentration 10 uM, replicate 1
[4] = 12 h, 10 µM, compound concentration 10 uM, replicate 2
[5] = 24 h, 1 µM, compound concentration 1 uM, replicate 1
[6] = 24 h, 1 µM, compound concentration 1 uM, replicate 2
[7] = 24 h, 10 µM, compound concentration 10 uM, replicate 1
[8] = 24 h, 10 µM, compound concentration 10 uM, replicate 2
[9] = 48 h, 1 µM, compound concentration 1 uM, replicate 1
[10] = 48 h, 1 µM, compound concentration 1 uM, replicate 2
[11] = 48 h, 10 µM, compound concentration 10 uM, replicate 1
[12] = 48 h, 10 µM, compound concentration 10 uM, replicate 2

Compound: Cl.N#Cc1ccc2[nH]cc(CCCCN3CCN(c4ccc5oc(C(N)=O)cc5c4)CC3)c2c1 [VILAZODONE HYDROCHLORIDE]
- Population Apoptotic (%) [1]: 75%
- Population Fragmented Nuclei (%) [1]: 38%
- Population Healthy Nuclei (%) [1]: 22%
- Population Hoechst High Intensity Objects (%) [1]: 19%
- Population Membrane Permeable-Phenotype (%) [1]: 28%
- Population Mitochondria Different-Phenotype (%) [1]: 9%
- Population Mitotic Cells (%) [1]: 25%
- Population Normal (%) [1]: 80%
- Population Pyknosed Nuclei (%) [1]: 38%
- Population Tubulin-Different-Phenotype (%) [1]: 47%
- Total Cell Count [1]: 116
- Population Apoptotic (%) [2]: 27%
- Population Fragmented Nuclei (%) [2]: 14%
- Population Healthy Nuclei (%) [2]: 70%
- Population Hoechst High Intensity Objects (%) [2]: 2%
- Population Membrane Permeable-Phenotype (%) [2]: 6%
- Population Mitochondria Different-Phenotype (%) [2]: 30%
- Population Mitotic Cells (%) [2]: 72%
- Population Normal (%) [2]: 97%
- Population Pyknosed Nuclei (%) [2]: 15%
- Population Tubulin-Different-Phenotype (%) [2]: 18%
- Total Cell Count [2]: 50
- Population Apoptotic (%) [3]: 69%
- Population Fragmented Nuclei (%) [3]: 19%
- Population Healthy Nuclei (%) [3]: 18%
- Population Hoechst High Intensity Objects (%) [3]: 35%
- Population Membrane Permeable-Phenotype (%) [3]: 17%
- Population Mitochondria Different-Phenotype (%) [3]: 21%
- Population Mitotic Cells (%) [3]: 30%
- Population Normal (%) [3]: 64%
- Population Pyknosed Nuclei (%) [3]: 62%
- Population Tubulin-Different-Phenotype (%) [3]: 52%
- Total Cell Count [3]: 197
- Population Apoptotic (%) [4]: 67%
- Population Fragmented Nuclei (%) [4]: 20%
- Population Healthy Nuclei (%) [4]: 14%
- Population Hoechst High Intensity Objects (%) [4]: 10%
- Population Membrane Permeable-Phenotype (%) [4]: 38%
- Population Mitochondria Different-Phenotype (%) [4]: 46%
- Population Mitotic Cells (%) [4]: 32%
- Population Normal (%) [4]: 89%
- Population Pyknosed Nuclei (%) [4]: 64%
- Population Tubulin-Different-Phenotype (%) [4]: 92%
- Total Cell Count [4]: 72
- Population Apoptotic (%) [5]: 63%
- Population Fragmented Nuclei (%) [5]: 32%
- Population Healthy Nuclei (%) [5]: 42%
- Population Hoechst High Intensity Objects (%) [5]: 25%
- Population Membrane Permeable-Phenotype (%) [5]: 21%
- Population Mitochondria Different-Phenotype (%) [5]: 8%
- Population Mitotic Cells (%) [5]: 36%
- Population Normal (%) [5]: 74%
- Population Pyknosed Nuclei (%) [5]: 25%
- Population Tubulin-Different-Phenotype (%) [5]: 51%
- Total Cell Count [5]: 118
- Population Apoptotic (%) [6]: 60%
- Population Fragmented Nuclei (%) [6]: 15%
- Population Healthy Nuclei (%) [6]: 78%
- Population Hoechst High Intensity Objects (%) [6]: 1%
- Population Membrane Permeable-Phenotype (%) [6]: 3%
- Population Mitochondria Different-Phenotype (%) [6]: 19%
- Population Mitotic Cells (%) [6]: 40%
- Population Normal (%) [6]: 98%
- Population Pyknosed Nuclei (%) [6]: 6%
- Population Tubulin-Different-Phenotype (%) [6]: 18%
- Total Cell Count [6]: 54
- Population Apoptotic (%) [7]: 66%
- Population Fragmented Nuclei (%) [7]: 22%
- Population Healthy Nuclei (%) [7]: 23%
- Population Hoechst High Intensity Objects (%) [7]: 35%
- Population Membrane Permeable-Phenotype (%) [7]: 50%
- Population Mitochondria Different-Phenotype (%) [7]: 20%
- Population Mitotic Cells (%) [7]: 33%
- Population Normal (%) [7]: 64%
- Population Pyknosed Nuclei (%) [7]: 53%
- Population Tubulin-Different-Phenotype (%) [7]: 50%
- Total Cell Count [7]: 197
- Population Apoptotic (%) [8]: 75%
- Population Fragmented Nuclei (%) [8]: 31%
- Population Healthy Nuclei (%) [8]: 9%
- Population Hoechst High Intensity Objects (%) [8]: 18%
- Population Membrane Permeable-Phenotype (%) [8]: 30%
- Population Mitochondria Different-Phenotype (%) [8]: 90%
- Population Mitotic Cells (%) [8]: 24%
- Population Normal (%) [8]: 81%
- Population Pyknosed Nuclei (%) [8]: 59%
- Population Tubulin-Different-Phenotype (%) [8]: 90%
- Total Cell Count [8]: 79
- Population Apoptotic (%) [9]: 60%
- Population Fragmented Nuclei (%) [9]: 35%
- Population Healthy Nuclei (%) [9]: 53%
- Population Hoechst High Intensity Objects (%) [9]: 30%
- Population Mitochondria Different-Phenotype (%) [9]: 0%
- Population Mitotic Cells (%) [9]: 40%
- Population Normal (%) [9]: 69%
- Population Pyknosed Nuclei (%) [9]: 10%
- Population Tubulin-Different-Phenotype (%) [9]: 43%
- Total Cell Count [9]: 136
- Population Apoptotic (%) [10]: 33%
- Population Fragmented Nuclei (%) [10]: 39%
- Population Healthy Nuclei (%) [10]: 57%
- Population Hoechst High Intensity Objects (%) [10]: 13%
- Population Membrane Permeable-Phenotype (%) [10]: 7%
- Population Mitochondria Different-Phenotype (%) [10]: 1%
- Population Mitotic Cells (%) [10]: 66%
- Population Normal (%) [10]: 86%
- Population Pyknosed Nuclei (%) [10]: 2%
- Population Tubulin-Different-Phenotype (%) [10]: 64%
- Total Cell Count [10]: 153
- Population Apoptotic (%) [11]: 50%
- Population Fragmented Nuclei (%) [11]: 22%
- Population Healthy Nuclei (%) [11]: 23%
- Population Hoechst High Intensity Objects (%) [11]: 38%
- Population Membrane Permeable-Phenotype (%) [11]: 51%
- Population Mitochondria Different-Phenotype (%) [11]: 21%
- Population Mitotic Cells (%) [11]: 50%
- Population Normal (%) [11]: 61%
- Population Pyknosed Nuclei (%) [11]: 53%
- Population Tubulin-Different-Phenotype (%) [11]: 51%
- Total Cell Count [11]: 230
- Population Apoptotic (%) [12]: 34%
- Population Fragmented Nuclei (%) [12]: 15%
- Population Healthy Nuclei (%) [12]: 34%
- Population Hoechst High Intensity Objects (%) [12]: 44%
- Population Membrane Permeable-Phenotype (%) [12]: 31%
- Population Mitochondria Different-Phenotype (%) [12]: 40%
- Population Mitotic Cells (%) [12]: 65%
- Population Normal (%) [12]: 55%
- Population Pyknosed Nuclei (%) [12]: 50%
- Population Tubulin-Different-Phenotype (%) [12]: 72%
- Total Cell Count [12]: 247

From ChEMBL document CHEMBL4689842, “EUbOPEN Chemogenomics Library wave 1” (2021)
